{"source": "ChEMBL document CHEMBL1151201", "about": "“Tolaasins A--E, five new lipodepsipeptides produced by Pseudomonas tolaasii” (2004)", "key": {"Rhizoctonia solani": {"tested_on": "Rhizoctonia solani", "experiment": "Antifungal activity against Rhizoctonia solani 1583 after 24 to 48 hrs by soft agar procedure", "assay_type": "functional", "outline": "(§1)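 Tolaasin stock solutions in distilled water were serially diluted 1:1 and applied as drops onto soft-agar lawns of the test organism. The endpoint recorded was the last dilution that still inhibited growth in the area where the drop was applied.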"}, "Rhodotorula mucilaginosa": {"tested_on": "Rhodotorula mucilaginosa", "experiment": "Antifungal activity against Rhodotorula pilimanae ATCC 26423 after 24 to 48 hrs by soft agar procedure", "assay_type": "functional", "outline": "as §1"}, "Priestia megaterium": {"tested_on": "Priestia megaterium", "experiment": "Antibacterial activity against Bacillus megaterium ITM 100 after 24 to 48 hrs by soft agar procedure", "assay_type": "functional", "outline": "as §1"}, "Rhodococcus fascians": {"tested_on": "Rhodococcus fascians", "experiment": "Antibacterial activity against Rhodococcus fascians NCPPB3067 after 24 to 48 hrs by soft agar procedure", "assay_type": "functional, Rhodococcoides fascians", "outline": "as §1"}, "Escherichia coli": {"tested_on": "Escherichia coli", "experiment": "Antibacterial activity against Escherichia coli K-12 ITM103 after 24 to 48 hrs by soft agar procedure", "assay_type": "functional", "outline": "as §1"}, "[1]": {"tested_on": "Pectobacterium carotovorum", "experiment": "Antibacterial activity against Erwinia carotovora subsp. carotovora ICMP 5702 after 24 to 48 hrs by soft agar procedure", "assay_type": "functional, Pectobacterium carotovorum subsp. carotovorum", "outline": "as §1"}}, "data": [{"smiles": "C/C=C(\\NC(=O)[C@H](NC(=O)[C@H](CC(C)C)NC(=O)[C@@H](CCC(N)=O)NC(=O)[C@@H](NC(=O)[C@H](NC(=O)[C@@H](CC(C)C)NC(=O)[C@@H](CO)NC(=O)[C@H](NC(=O)[C@H](CC(C)C)NC(=O)[C@H](CO)NC(=O)[C@H]1CCCN1C(=O)/C(=C/C)NC(=O)CC(O)CCCCC)C(C)C)C(C)C)C(C)C)C(C)C)C(=O)N[C@H]1C(=O)N[C@@H](CC(C)C)C(=O)N[C@@H](CCO)C(=O)N[C@H](CCN)C(=O)N[C@@H](CCCCN)C(=O)O[C@@H]1C", "note": "(some centres not stated) [TOLAASIN D]", "values": [{"measurement": "MIC", "setting": "Rhizoctonia solani", "value": 0.16, "unit": "µg"}, {"measurement": "MIC", "setting": "Rhodotorula mucilaginosa", "value": 2.56, "unit": "µg"}, {"measurement": "MIC", "setting": "Priestia megaterium", "value": 0.16, "unit": "µg"}, {"measurement": "MIC", "setting": "Rhodococcus fascians", "value": 0.16, "unit": "µg"}, {"measurement": "MIC", "setting": "Escherichia coli", "value": ">5.12", "unit": "µg"}, {"measurement": "MIC", "setting": "[1]", "value": ">5.12", "unit": "µg"}]}, {"smiles": "C/C=C(\\NC(=O)[C@H](NC(=O)[C@H](CC(C)C)NC(=O)[C@@H](CCC(N)=O)NC(=O)[C@@H](NC(=O)[C@H](NC(=O)[C@@H](CC(C)C)NC(=O)[C@@H](CO)NC(=O)[C@H](NC(=O)[C@H](CC(C)C)NC(=O)[C@H](CO)NC(=O)[C@H]1CCCN1C(=O)/C(=C/C)NC(=O)CC(O)CCCCC)C(C)C)C(C)C)C(C)C)C(C)C)C(=O)N[C@H]1C(=O)N[C@@H](C(C)C)C(=O)N[C@@H](CCO)C(=O)N[C@H](CCN)C(=O)N[C@@H](CCCCN)C(=O)O[C@@H]1C", "note": "(some centres not stated) [TOLAASIN B]", "values": [{"measurement": "MIC", "setting": "Rhizoctonia solani", "value": 2.56, "unit": "µg"}, {"measurement": "MIC", "setting": "Rhodotorula mucilaginosa", "value": ">5.12", "unit": "µg"}, {"measurement": "MIC", "setting": "Priestia megaterium", "value": 2.56, "unit": "µg"}, {"measurement": "MIC", "setting": "Rhodococcus fascians", "value": 1.28, "unit": "µg"}, {"measurement": "MIC", "setting": "Escherichia coli", "value": ">5.12", "unit": "µg"}, {"measurement": "MIC", "setting": "[1]", "value": ">5.12", "unit": "µg"}]}, {"smiles": "C/C=C(\\NC(=O)[C@H](NC(=O)[C@H](CC(C)C)NC(=O)[C@@H](CCC(N)=O)NC(=O)[C@@H](NC(=O)[C@H](NC(=O)[C@@H](CC(C)C)NC(=O)[C@@H](CO)NC(=O)[C@H](NC(=O)[C@H](CC(C)C)NC(=O)[C@H](CO)NC(=O)[C@H]1CCCN1C(=O)/C(=C/C)NC(=O)CCCC(=O)O)C(C)C)C(C)C)C(C)C)C(C)C)C(=O)N[C@H]1C(=O)N[C@@H]([C@@H](C)CC)C(=O)N[C@@H](CCO)C(=O)N[C@H](CCN)C(=O)N[C@@H](CCCCN)C(=O)O[C@@H]1C", "note": "[TOLAASIN A]", "values": [{"measurement": "MIC", "setting": "Rhizoctonia solani", "value": 1.28, "unit": "µg"}, {"measurement": "MIC", "setting": "Rhodotorula mucilaginosa", "value": 5.12, "unit": "µg"}, {"measurement": "MIC", "setting": "Priestia megaterium", "value": 1.28, "unit": "µg"}, {"measurement": "MIC", "setting": "Rhodococcus fascians", "value": 1.28, "unit": "µg"}, {"measurement": "MIC", "setting": "Escherichia coli", "value": ">5.12", "unit": "µg"}, {"measurement": "MIC", "setting": "[1]", "value": ">5.12", "unit": "µg"}]}, {"smiles": "C/C=C(\\NC(=O)[C@H](NC(=O)[C@H](CC(C)C)NC(=O)[C@@H](CCC(N)=O)NC(=O)[C@@H](NC(=O)[C@H](NC(=O)[C@@H](CC(C)C)NC(=O)[C@@H](CO)NC(=O)[C@H](NC(=O)[C@H](CC(C)C)NC(=O)[C@H](CO)NC(=O)[C@H]1CCCN1C(=O)/C(=C/C)NC(=O)CC(O)CCCCC)C(C)C)C(C)C)C(C)C)C(C)C)C(=O)N[C@H]1C(=O)N[C@@H](CC(C)C)C(=O)NCC(=O)N[C@H](CCN)C(=O)N[C@@H](CCCCN)C(=O)O[C@@H]1C", "note": "(some centres not stated) [TOLAASIN E]", "values": [{"measurement": "MIC", "setting": "Rhizoctonia solani", "value": 5.12, "unit": "µg"}, {"measurement": "MIC", "setting": "Rhodotorula mucilaginosa", "value": ">5.12", "unit": "µg"}, {"measurement": "MIC", "setting": "Priestia megaterium", "value": 2.56, "unit": "µg"}, {"measurement": "MIC", "setting": "Rhodococcus fascians", "value": 2.56, "unit": "µg"}, {"measurement": "MIC", "setting": "Escherichia coli", "value": ">5.12", "unit": "µg"}, {"measurement": "MIC", "setting": "[1]", "value": ">5.12", "unit": "µg"}]}, {"smiles": "C/C=C(\\NC(=O)[C@H](NC(=O)[C@H](CC(C)C)NC(=O)[C@@H](CCC(N)=O)NC(=O)[C@@H](NC(=O)[C@H](NC(=O)[C@@H](CC(C)C)NC(=O)[C@@H](CO)NC(=O)[C@H](NC(=O)[C@H](CC(C)C)NC(=O)[C@H](CO)NC(=O)[C@H]1CCCN1C(=O)/C(=C/C)NC(=O)CC(O)CCCCC)C(C)C)C(C)C)C(C)C)C(C)C)C(=O)N[C@H]1C(=O)N[C@@H]([C@@H](C)CC)C(=O)NCC(=O)N[C@H](CCN)C(=O)N[C@@H](CCCCN)C(=O)O[C@@H]1C", "note": "(some centres not stated) [TOLAASIN II]", "values": [{"measurement": "MIC", "setting": "Rhizoctonia solani", "value": 0.64, "unit": "µg"}, {"measurement": "MIC", "setting": "Rhodotorula mucilaginosa", "value": 5.12, "unit": "µg"}, {"measurement": "MIC", "setting": "Priestia megaterium", "value": 0.64, "unit": "µg"}, {"measurement": "MIC", "setting": "Rhodococcus fascians", "value": 0.64, "unit": "µg"}, {"measurement": "MIC", "setting": "Escherichia coli", "value": ">5.12", "unit": "µg"}, {"measurement": "MIC", "setting": "[1]", "value": ">5.12", "unit": "µg"}]}, {"smiles": "C/C=C(\\NC(=O)[C@H](NC(=O)[C@H](CC(C)C)NC(=O)[C@@H](CCC(N)=O)NC(=O)[C@@H](NC(=O)[C@H](NC(=O)[C@@H](CC(C)C)NC(=O)[C@@H](CO)NC(=O)[C@H](NC(=O)[C@H](CC(C)C)NC(=O)[C@H](CO)NC(=O)[C@H]1CCCN1C(=O)/C(=C/C)NC(=O)CC(O)CCCCC)C(C)C)C(C)C)C(C)C)C(C)C)C(=O)N[C@@H](C(=O)N[C@H](C(=O)N[C@@H](CCO)C(=O)N[C@H](CCN)C(=O)N[C@@H](CCCCN)C(=O)O)[C@@H](C)CC)[C@@H](C)O", "note": "(some centres not stated) [TOLAASIN C]", "values": [{"measurement": "MIC", "setting": "Rhizoctonia solani", "value": 5.12, "unit": "µg"}, {"measurement": "MIC", "setting": "Rhodotorula mucilaginosa", "value": ">5.12", "unit": "µg"}, {"measurement": "MIC", "setting": "Priestia megaterium", "value": ">5.12", "unit": "µg"}, {"measurement": "MIC", "setting": "Rhodococcus fascians", "value": ">5.12", "unit": "µg"}, {"measurement": "MIC", "setting": "Escherichia coli", "value": ">5.12", "unit": "µg"}, {"measurement": "MIC", "setting": "[1]", "value": ">5.12", "unit": "µg"}]}, {"smiles": "C/C=C(\\NC(=O)[C@H](NC(=O)[C@H](CC(C)C)NC(=O)[C@@H](CCC(N)=O)NC(=O)[C@@H](NC(=O)[C@H](NC(=O)[C@@H](CC(C)C)NC(=O)[C@@H](CO)NC(=O)[C@H](NC(=O)[C@H](CC(C)C)NC(=O)[C@H](CO)NC(=O)[C@H]1CCCN1C(=O)/C(=C/C)NC(=O)CC(O)CCCCC)C(C)C)C(C)C)C(C)C)C(C)C)C(=O)N[C@H]1C(=O)N[C@@H]([C@@H](C)CC)C(=O)N[C@@H](CCO)C(=O)N[C@H](CCN)C(=O)N[C@@H](CCCCN)C(=O)O[C@@H]1C", "note": "(some centres not stated) [TOLAASIN I]", "values": [{"measurement": "MIC", "setting": "Rhizoctonia solani", "value": 0.32, "unit": "µg"}, {"measurement": "MIC", "setting": "Rhodotorula mucilaginosa", "value": 2.56, "unit": "µg"}, {"measurement": "MIC", "setting": "Priestia megaterium", "value": 0.32, "unit": "µg"}, {"measurement": "MIC", "setting": "Rhodococcus fascians", "value": 0.32, "unit": "µg"}, {"measurement": "MIC", "setting": "Escherichia coli", "value": ">5.12", "unit": "µg"}, {"measurement": "MIC", "setting": "[1]", "value": ">5.12", "unit": "µg"}]}]}
